# This is a sample that favours compounds with a hit; in the whole collection about 4.3% have one here.
# UBC13 inh: blocks human UBC13 polyubiquitin chain formation | P61088 | actives 0.47% (n = 330,000) | AID 485273 | TR-FRET | inhibition, % at 20 µM; in the data active = inhibition above about 45%, passing the limit was not always enough
# UBC9 SUMO inh: SUMOylation inhibition | P63279 | HTRF SUMOylation assay, SAE1/SAE2 + UBC9, in vitro | inhibition, % at 35 µM | actives 0.36% (n = 290,000); in the data active = inhibition above about 50%, passing the limit was not always enough
# Rin1 Abl inh: blocks binding of human Rin1 to Abl; inhibition, % at 7.35 µM; TR-FRET Rin1/Abl binding, biochemical; actives 0.4% (n = 360,000); P00519+Q13671; in the data active = inhibition above about 5%, passing the limit was not always enough
# ALR H2O2 inh: human ALR oxidase inhibition via reduced H2O2 | purified ALR, DTT oxidation, H2O2 HRP-luminol luminescence | inhibition, % (test concentration not listed) | actives 3.8% (n = 290,000);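 active = mean replicate inhibition above about 79%, with every replicate also reaching it, limit read from the data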
# Target sequence (P55789 whole entry, looked up): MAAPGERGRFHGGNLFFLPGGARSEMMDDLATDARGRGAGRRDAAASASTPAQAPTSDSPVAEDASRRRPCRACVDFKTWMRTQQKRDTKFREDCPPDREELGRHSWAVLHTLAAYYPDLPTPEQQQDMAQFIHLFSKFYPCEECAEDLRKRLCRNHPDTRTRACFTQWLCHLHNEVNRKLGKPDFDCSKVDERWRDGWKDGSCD
# RBBP9 inh: blocks human serine hydrolase RBBP9 | inhibition, % at 7.94 µM | actives 0.2% (n = 220,000) | AID 1515 | O75884 | recombinant RBBP9, FP-Rh probe fluorescence polarization;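 active = inhibition above the campaign mean of all tested compounds plus 3 SD, cut at about 14% in these data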
# Target sequence (O75884 whole entry, looked up): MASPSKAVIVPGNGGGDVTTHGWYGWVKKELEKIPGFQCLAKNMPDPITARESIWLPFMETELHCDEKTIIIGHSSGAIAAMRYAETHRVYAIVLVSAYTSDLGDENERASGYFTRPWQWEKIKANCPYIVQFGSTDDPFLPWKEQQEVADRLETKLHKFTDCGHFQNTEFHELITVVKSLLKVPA
#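 Material: RBBP9 protein. Amount: RBBP9 at 2.5 µM in dispensed solution, before mixing. Schedule: 30 min then 45 min, 25 °C. Medium: Tris buffer pH 8.0, NaCl, Pluronic. Measured by: fluorescence polarization. Measure: percent inhibition from mP, scaled between DMSO and no-protein wells. Replication: one well per compound.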
# PREPL inh: inhibits the human prolyl oligopeptidase-like enzyme; Q4J6C6; recombinant PREPL, fluorescence polarization activity-based probe; inhibition, % at 5.96 µM; actives 0.68% (n = 320,000); AID 2751; in the data active = inhibition above about 43%
# Hits are given with their value; – = inactive; · = no result shown.
SMILES,UBC13 inh,UBC9 SUMO inh,Rin1 Abl inh,ALR H2O2 inh,RBBP9 inh,PREPL inh
Cc1ccc(C)c(N2CCN(C(=O)CCS(=O)(=O)c3ccc4c(c3)NC(=O)CO4)CC2)c1,–,–,–,–,·,–
CC(=O)Nc1ccc(C2=NN(C)C(=NCc3ccccc3)SC2)cc1,–,–,–,99.0,–,–
CC(C)(O)C#Cc1ccc([C@@H]2C[C@H]3CN(c4ccccc4)C(=O)[C@]34CCCN24)s1,–,–,–,92,–,–
Cc1cccc(NS(=O)(=O)c2nnc(NC(=O)c3cccc(C)c3)s2)c1,–,–,–,–,·,–
CC1CCCC(C)N1CCCNC(=O)c1ccc2c(c1)NC(=O)c1ccccc1S2 (centres undefined),–,–,–,–,·,–
O=C(NCc1ccccc1)C1(c2cccc(F)c2)CCCC1,–,–,–,·,–,–
Cc1ccc(CSCC(=O)NCc2cccs2)cc1,–,–,–,–,–,–
CCCCn1c(-c2ccco2)n[nH]c1=S,–,–,–,98,–,–
CCOC1=C/C(=C/c2c(N)n3nc(CC(=O)N4CCCCC4)sc3nc2=O)C=CC1=O,–,–,–,99,·,–
NC(=O)c1c(NC(=O)c2ccccc2C(=O)O)sc2c1CCCC2,–,–,–,–,·,–
CCCCc1ccc(NC(=S)Nc2ccc(Nc3ccc(OC)cc3)cc2)cc1,–,–,–,–,–,47
Cc1c(OCC(=O)NC(Cc2ccc(Cl)cc2)C(=O)O)ccc2c3c(c(=O)oc12)CCCC3 (centres undefined),–,–,–,98,·,–
CC(=O)Nc1ccc(NC(=O)C(NC(=O)c2ccc(Cl)cc2)C(C)C)cc1 (centres undefined),·,·,–,·,·,·
COc1ccc(CN(C2CC2)S(=O)(=O)c2ccccc2Br)cc1,·,·,–,·,·,·
COc1ccc(C(=O)Oc2cccc(/C=N/NC(N)=S)c2)cc1,–,–,–,·,–,45
COc1cc(/C=N/NC(=O)c2ccncc2)ccc1OC(=O)c1ccccc1Cl,–,–,–,–,–,–
CCN(CC)c1ccc(N2C(=NC(=O)C3CCCO3)SC3CS(=O)(=O)CC32)cc1 (centres undefined),–,–,–,99,·,–
CN(CCCNC(=O)C1CCCN(S(=O)(=O)c2cnc[nH]2)C1)c1ccccc1 (centres undefined),–,–,–,100,–,–
O=C(Nc1ccc2c(c1)OCCO2)c1ccccc1Cl,·,·,–,·,·,·
CCCNS(=O)(=O)c1ccc(CCC(=O)N2CCN(c3ccc(OC)cc3)CC2)cc1,–,–,–,–,–,–
CC(C)(C)c1ccc(C(=O)Oc2ccccc2CCC(=O)O)cc1,–,–,–,91,–,–
COCCNC(=O)C1(C)CCN(C(=O)COc2ccc(Cl)cc2Cl)C1 (centres undefined),·,·,–,·,·,·
Cc1ccc(S(=O)(=O)/N=C2/NC(=O)/C(=C\c3ccco3)S2)cc1,–,–,–,–,–,–
COc1cc(/C=N/NC(=O)c2cccs2)ccc1O,–,–,–,99,–,–
COC(=O)c1ccc(-n2c(C)cc(C(=O)CSc3cccc[n+]3[O-])c2C)cc1,–,–,–,–,–,–
SMILES,UBC13 inh,UBC9 SUMO inh,Rin1 Abl inh,ALR H2O2 inh,RBBP9 inh,PREPL inh
COc1ccc(/C=N/NC(=O)c2ccoc2C)cc1O,–,–,–,99,–,–
O=C(CCc1ccc(O)c(O)c1)N/N=C/c1ccc2c(c1)OCO2,–,–,–,95,·,–
Cc1ccc(-n2ncc3c(=O)n(CC(=O)N(C(C)C)C(C)C)cnc32)cc1,–,–,–,–,·,–
CC(C)CC(=O)NC1(C(F)(F)F)C(=O)N(CC(C)C)C2=C1C(=O)CC(C)(C)C2 (centres undefined),–,–,–,–,–,–
Cc1ccc(S(=O)(=O)/N=C2/NC(=O)/C(=C\c3ccccc3)S2)cc1,–,·,–,99,·,–
COc1ccc(C(=O)Nn2c(SCC(=O)NC3CCCCC3)nc3ccccc3c2=O)cc1,–,–,–,–,–,–
CCN(CC)C(=O)Oc1ccc(Br)cc1C(=O)Nc1ccc(F)cc1F,–,–,–,–,–,–
S=c1[nH]nc(COc2ccc(Cl)cc2)n1-c1ccc(Cl)cc1,–,–,–,85,·,–

# From PubChem BioAssay
